Molecules are shown by their SMILES.

The subject of experiment [1] is HT-29. Nature of the experiment: Antitumor activity against HT-29 human colon carcinoma xenograft model; Activity expressed as no. of cures by total (8). Format: functional. On the technique in general: In xenograft studies the graft and the host belong to different species.
For experiment [2], the system named is P388. Nature of the experiment: Ratio of IC50 of P388 cells to that of CPT45 cells. Format: functional, Mus musculus.
In experiment [3] the test system is P388. Nature of the experiment: Cytotoxic concentration against murine leukemia P388 cells. The format is functional, cell-based, Mus musculus.
In another experiment the target is T1, DNA topoisomerase 1 (Homo sapiens, UniProt P11387).
T1 sequence (P11387 whole entry): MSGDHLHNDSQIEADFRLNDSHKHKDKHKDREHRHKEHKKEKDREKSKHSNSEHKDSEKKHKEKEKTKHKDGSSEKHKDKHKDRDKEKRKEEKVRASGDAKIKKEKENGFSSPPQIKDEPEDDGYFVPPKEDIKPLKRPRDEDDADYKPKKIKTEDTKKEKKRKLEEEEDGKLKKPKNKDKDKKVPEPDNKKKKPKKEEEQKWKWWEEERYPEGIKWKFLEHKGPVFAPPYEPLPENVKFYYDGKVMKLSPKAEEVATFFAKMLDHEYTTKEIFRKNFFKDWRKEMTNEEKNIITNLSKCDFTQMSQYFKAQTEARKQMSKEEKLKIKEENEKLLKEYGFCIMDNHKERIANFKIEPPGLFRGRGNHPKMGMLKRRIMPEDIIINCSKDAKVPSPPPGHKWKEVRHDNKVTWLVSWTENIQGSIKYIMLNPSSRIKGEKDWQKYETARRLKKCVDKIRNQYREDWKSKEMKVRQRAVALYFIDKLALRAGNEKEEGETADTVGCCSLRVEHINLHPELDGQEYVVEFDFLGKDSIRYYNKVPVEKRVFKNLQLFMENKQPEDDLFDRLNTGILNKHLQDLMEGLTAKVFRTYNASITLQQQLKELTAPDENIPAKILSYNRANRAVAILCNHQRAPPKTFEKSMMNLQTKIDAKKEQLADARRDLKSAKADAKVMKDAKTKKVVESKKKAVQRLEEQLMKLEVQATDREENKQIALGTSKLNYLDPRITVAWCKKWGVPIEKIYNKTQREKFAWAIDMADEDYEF
Nature of the experiment: Topoisomerase I activity for single-strand breaks in the DNA substrate. Summed up:
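Topo I-mediated DNA cleavage assay using covalently closed, supercoiled phage PM2 DNA as substrate; read-out is induction of single-strand breaks.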

In experiment [4] the test system is HT-29. Nature of the experiment: In vivo antitumor activity against HT-29 human colon carcinoma xenograft model when administered iv, (1:1:8 cremophor: ethanol: water vehicle) expressed as optimal effect in LCK. The format is functional.
The subject of experiment [5] is HT-29. Nature of the experiment: Optimal dose required for antitumor activity against HT-29 human colon carcinoma xenograft model when administered twice a day iv dosing every other day for five doses (2q2dx5,iv). Format: functional.
Experiment [6] concerns HT-29. In words: Optimal dose required for antitumor activity against HT-29 human colon carcinoma xenograft model when administered once a day iv dosing every other day for five doses (q2dx5,iv). Format: functional.
The test system of experiment [7] is HT-29. Nature of the experiment: Optimal dose required for antitumor activity against HT-29 human colon carcinoma xenograft model when administered once a day iv dosing every other day for five doses (q2dx5,iv); MTD=30 mg.kg/inj. The format is functional.

By IC50 is commonly meant the concentration that inhibits the measured activity by half. A higher IC50 goes with weaker potency. The term EC50 denotes the concentration at which the effect is half-maximal. Read a high EC50 as a less potent agent. The compound `O=C1NC(=O)c2c1c1c3cc(F)c(F)cc3sc1c1c2c2cc(F)c(F)cc2n1C1OC(CO)C(F)C(O)C1O` (centres undefined) came in with a No. of cures in the experiment with HT-29 [1] of 2. In addition, the Ratio with P388 [2] was more than 1658. In addition, in the experiment with P388 [3] (Mus musculus, P388), the midpoint of inhibition, the IC50, lay at 3 nM. Further, the response at DNA topoisomerase 1 was half-maximal at 40 nM (EC50). Moreover, in the experiment with HT-29 [4], the Activity was more than 2.3. The compound further showed an Optimal dose in the experiment with HT-29 [5] of 11 mg.kg/inj.
As to `O=C1NC(=O)c2c1c1c3cc(F)ccc3[nH]c1c1c2c2cc(F)ccc2n1C1OC(CF)C(O)C(O)C1O` (stereo in doubt; 6), the Ratio with P388 [2] stood at 98. Moreover, in the experiment with P388 [3] (p388), half-maximal inhibition (IC50) required 50 nM. On DNA topoisomerase 1, this compound yielded an EC50 of 480 nM.
Turning to `O=C1NC(=O)c2c1c1c3cc(F)ccc3[nH]c1c1c2c2cc(F)ccc2n1C1OC(CO)C(O)C(O)C1O` (centres undefined), the Ratio in the experiment with P388 [2] stood at 183. Also, in the experiment on P388 [3] (Mus musculus, P388), the IC50 is 18 nM. The EC50 at DNA topoisomerase 1 turned out to be 240 nM.
As to `O=C1NC(=O)c2c1c1c3cc(F)ccc3[nH]c1c1c2c2cc(F)ccc2n1C1OC(CF)C(O)C(O)C1O` (stereo in doubt; 10), in the experiment on P388 [2], the Ratio is 110. In the experiment on P388 [3] (p388), this compound yielded an IC50 of 12 nM. This compound came in with an EC50 on DNA topoisomerase 1 of 4400 nM.
For the compound `O=C1NC(=O)c2c1c1c3ccc(F)cc3[nH]c1c1c2c2ccc(F)cc2n1C1OC(CO)C(F)C(O)C1O` (centres undefined), the Ratio in the experiment on P388 [2] is listed as 59. Besides, half-maximal inhibition in the experiment with P388 [3] (Mus musculus, P388) (IC50) required 3 nM. At DNA topoisomerase 1, this compound yielded an EC50 of 200 nM.
In the experiment on HT-29 [1], `O=C1NC(=O)c2c1c1c3cc(F)ccc3[nH]c1c1c2c2cc(F)ccc2n1C1OC(COF)C(F)C(O)C1O` (centres undefined) showed a No. of cures of 0. Moreover, the Ratio in the experiment on P388 [2] was determined as 450. This compound displayed an Optimal dose in the experiment on HT-29 [6] of 13 mg.kg/inj. The IC50 in the experiment with P388 [3] (Mus musculus, P388) is 4 nM. The compound further registered an EC50 on DNA topoisomerase 1 of 410 nM. In the experiment on HT-29 [4], this compound came in with an Activity of 1.6.
Consider `NCC1OC(n2c3ccc(F)cc3c3c4c(c5c6cc(F)ccc6[nH]c5c32)C(=O)NC4=O)C(O)C(O)C1F` (centres undefined), for which, in the experiment on P388 [2], the Ratio turned out to be 37. In addition, the IC50 in the experiment with P388 [3] (Mus musculus, P388) was 14 nM. The same compound displayed an EC50 on DNA topoisomerase 1 of 70 nM.
In the experiment on HT-29 [1], `O=C1NC(=O)c2c1c1c3cc(F)ccc3[nH]c1c1c2c2cc(F)ccc2n1C1OC(CO)C(F)C(O)C1O` (centres undefined) yielded a No. of cures of 2. Besides, in the experiment with HT-29 [7], the Optimal dose came out at 20 mg.kg/inj. Moreover, in the experiment with P388 [2], the Ratio turned out to be 380. For the same compound, it took 2 nM to reach half-maximal inhibition in the experiment with P388 [3] (Mus musculus, P388) (IC50). The compound further gave a 50% effective concentration (EC50) at DNA topoisomerase 1 of 110 nM. In the experiment with HT-29 [4], this compound displayed an Activity of 3.1.
On to `O=C1NC(=O)c2c1c1c3cc(F)c(F)cc3sc1c1c2c2cc(F)c(F)cc2n1C1OC(CF)C(O)C(O)C1O` (centres undefined), for which the Ratio with P388 [2] is 119. In the experiment on P388 [3] (Mus musculus, P388), this compound registered an IC50 of 52 nM. Besides, at DNA topoisomerase 1, a half-maximal effect (EC50) was put at 1500 nM.
The matching figures for `O=C1NC(=O)c2c1c1c3cc(F)c(F)cc3[nH]c1c1c2c2cc(F)c(F)cc2n1C1OC(CF)C(O)C(O)C1O` (centres undefined): 52, 34 nM and 3000 nM.
Consider `O=C1NC(=O)c2c1c1c3cc(F)ccc3sc1c1c2c2cc(F)ccc2n1C1OC(CF)C(O)C(O)C1O` (centres undefined), for which the Ratio with P388 [2] was 110. The compound further yielded an IC50 with P388 [3] (Mus musculus, P388) of 16 nM. Also, at DNA topoisomerase 1, a half-maximal effect (EC50) was put at 420 nM.
As to `O=C1NC(=O)c2c1c1c3cc(F)c(F)cc3sc1c1c2c2cc(F)c(F)cc2n1C1OC(CO)C(F)(F)C(O)C1O` (centres undefined), the Ratio in the experiment with P388 [2] is 580. The same compound had an IC50 in the experiment on P388 [3] (Mus musculus, P388) of 0.4 nM. Further, on DNA topoisomerase 1, the EC50 stood at 500 nM.
In the same order, the values of `O=C1NC(=O)c2c1c1c3cc(F)c(F)cc3[nH]c1c1c2c2cc(F)c(F)cc2n1C1OC(CO)C(F)C(O)C1O` (centres undefined) are 500, 4 nM and 750 nM.
The matching figures for `NCC1OC(n2c3cc(F)c(F)cc3c3c4c(c5c6cc(F)c(F)cc6[nH]c5c32)C(=O)NC4=O)C(O)C(O)C1(F)F` (centres undefined): 16, 60 nM and 50 nM.
In the same order, the values of `O=C1NC(=O)c2c1c1c3cc(F)ccc3[nH]c1c1c2c2cc(F)ccc2n1C1OC(CO)C(F)(F)C(O)C1O` (centres undefined) are 380, 3 nM and 80 nM.

The record behind these values is ChEMBL document CHEMBL1143557, “Discovery of a fluoroindolo[2,3-a]carbazole clinical candidate with broad spectrum antitumor activity in preclinical tumor models superior to the marketed oncology drug, CPT-11” (J Med Chem, 2005).
